Data: ChEMBL document CHEMBL4732104, “Discovery of bardoxolone derivatives as novel orally active necroptosis inhibitors” (Eur J Med Chem, 2021)
Calls of active or inactive are those of the source. The rule behind the calls is not given here.

Columns and labels:
HT-29 [1] = test: Anti-necroptotic activity in human HT-29 cells assessed as inhibition of TNFalpha/SM-164/Z-VAD-fmk (TSZ)-induced necroptosis by measuring increase in cell viability at 10 uM measured after 12 hrs in presence of RIPK1/3 inhibitor TAK632 by celltiter-glo luminescent cell viability assay; format: functional, cell-based
Summary of the method: (§1)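 HT-29 cells exposed to test agent combined with a second necroptosis inhibitor, then stimulated with TSZ for 12 h to assess synergy. Viability read by CellTiter-Glo luminescence.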

HT-29 [2] = test: Anti-necroptotic activity in human HT-29 cells assessed as inhibition of TNFalpha/SM-164/Z-VAD-fmk (TSZ)-induced necroptosis by measuring increase in cell viability measured after 12 hrs by celltiter-glo luminescent cell viability assay; format: functional, cell-based
Summary of the method: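 HT-29 cells pretreated with test agent across a concentration range, then TNF-α (20 ng/mL), Smac mimetic (10 nM) and z-VAD-fmk (20 μM) for 12–16 h. CellTiter-Glo viability. EC50 ± SD from at least three independent experiments.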

HT-29 [3] = test: Anti-necroptotic activity in human HT-29 cells assessed as inhibition of TNFalpha/cycloheximide/Z-VAD-fmk (TCZ)-induced necroptosis by measuring increase in cell viability measured after 16 hrs by celltiter-glo luminescent cell viability assay; format: functional, cell-based
L929 = test: Anti-necroptotic activity in mouse L929 cells assessed as inhibition of TNFalpha/Z-VAD-fmk (TZ)-induced necroptosis by measuring increase in cell viability measured after 12 hrs by celltiter-glo luminescent cell viability assay; format: functional, cell-based
Summary of the method: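 Mouse L929 fibroblasts pretreated with test agent, then mouse TNF-α (20 ng/mL) plus z-VAD-fmk (20 μM). Incubation stated as 4 h in table footnote and 12 h in figure legend. CellTiter-Glo viability. EC50 ± SD from at least three independent repeats.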

HT-29 [4] = test: Protection against TNFalpha/SM-164 (TS)-induced apoptosis in human HT-29 cells assessed as increase in cell viability at 0.5 to 10 uM measured after 20 hrs by celltiter-glo luminescent cell viability assay; format: functional, cell-based; conditions: dose 0.5-10 µM
Summary of the method: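 HT-29 cells exposed to agent across concentrations, then TNF-α and Smac mimetic (TS) for 20 h. CellTiter-Glo viability, mean ± S.D. of three independent experiments.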

HT-29 [5] = test: Anti-necroptotic activity in human HT-29 cells assessed as inhibition of TNFalpha/SM-164/Z-VAD-fmk (TSZ)-induced necroptosis by measuring increase in cell viability at 10 uM measured after 12 hrs in presence of RIPK3 inhibitor SZM630 by celltiter-glo luminescent cell viability assay; format: functional, cell-based; summary of the method: as §1
HT-29 [6] = test: Anti-necroptotic activity in human HT-29 cells assessed as inhibition of TNFalpha/SM-164/Z-VAD-fmk (TSZ)-induced necroptosis by measuring increase in cell viability at 10 uM measured after 12 hrs in presence of RIPK1 inhibitor Nec-1 by celltiter-glo luminescent cell viability assay; format: functional, cell-based; summary of the method: as §1
HT-29 [7] = test: Anti-necroptotic activity in human HT-29 cells assessed as inhibition of TNFalpha/SM-164/Z-VAD-fmk (TSZ)-induced necroptosis by measuring increase in cell viability at 10 uM measured after 12 hrs in presence of MLKL inhibitor NSA by celltiter-glo luminescent cell viability assay; format: functional, cell-based; summary of the method: as §1
[8] = biological target: T1, Heat shock protein HSP90 (Homo sapiens) (UniProt P07900+P08238); test: Inhibition of HSP90 in TNFalpha/SM-164/Z-VAD-fmk (TSZ)-induced human HT-29 cells assessed as increase in HSP70 expression at 10 uM by Western blot analysis; format: cell-based; conditions: time 0.5-6 hrs
[9] = biological target: T1, Heat shock protein HSP90 (Homo sapiens); test: Inhibition of HSP90 in TNFalpha/SM-164/Z-VAD-fmk (TSZ)-induced human HT-29 cells assessed as reduction in RIPK3 expression at 10 uM preincubated for 30 mins followed by TSZ stimulation and measured after 2 to 6 hrs by Western blot analysis; format: cell-based; conditions: time 2-6.5 hrs
Summary of the method: (§2)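 HT-29 cells pretreated 30 min with agent (10 μM), then TSZ for the indicated times. Lysed in RIPA with protease and phosphatase inhibitors, BCA quantified. 30 μg protein run on SDS-PAGE and blotted to PVDF. Blocked in 5% BSA, primary antibodies 1:1000 overnight at 4 °C, secondary 1:8000 for 1 h at room temperature.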

[10] = biological target: T1, Heat shock protein HSP90 (Homo sapiens); test: Inhibition of HSP90 in TNFalpha/SM-164/Z-VAD-fmk (TSZ)-induced human HT-29 cells assessed as reduction in MLKL expression at 10 uM preincubated for 30 mins followed by TSZ stimulation and measured after 2 to 6 hrs by Western blot analysis; format: cell-based; conditions: time 2-6.5 hrs; summary of the method: as §2
[11] = biological target: T1, Heat shock protein HSP90 (Homo sapiens); test: Inhibition of HSP90 in TNFalpha/SM-164/Z-VAD-fmk (TSZ)-induced human HT-29 cells assessed as reduction in RIPK1-RIPK3 necrosome formation at 10 uM measured after 6 hrs by Western blot analysis; format: cell-based
Summary of the method: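 HT-29 cells given agent (10 μM) or DMSO for 6 h under TSZ. Lysed in NP-40 buffer with PMSF, protease inhibitors, β-glycerophosphate, NaF and Na3VO4. Anti-RIPK1 immunoprecipitation overnight at 4 °C, protein A/G capture overnight. Eluates boiled in SDS buffer and resolved on 10% gels for immunoblot.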

Mus musculus [12] = test: Protection against TNFalpha-induced C57BL/6J mouse model of systemic inflammatory response syndrome assessed as reduction in IL1beta level at 20 mg/kg, ig administered via gavage 2 hrs prior to TNFalpha stimulation and measured after 6 hrs by ELISA; format: functional, organism-based; conditions: time 8.0 hrs
Summary of the method: (§3)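 Female C57BL/6J mice, 6–8 weeks, fasted overnight, n=11 per group. Agent suspended in 0.5% CMC-Na, given by oral gavage 2 h before i.v. mTNF-α (250 µg/kg in PBS). z-VAD-fmk i.p. 200 µg 15 min before and 75 µg 1 h after. Serum IL-1β and IL-6 measured by ELISA at 6 h.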

Mus musculus [13] = test: Protection against TNFalpha-induced C57BL/6J mouse model of systemic inflammatory response syndrome assessed as reduction in IL6 level at 20 mg/kg, ig administered via gavage 2 hrs prior to TNFalpha stimulation and measured after 6 hrs by ELISA; format: functional, organism-based; conditions: time 8.0 hrs; summary of the method: as §3
Rattus norvegicus [14] = test: Neuroprotective activity in middle cerebral artery occlusion-induced Sprague-Dawley rat model of ischemia-reperfusion injury assessed as neurological deficit score at 100 mg/kg (reference value: 3.71 +/- 0.45); format: functional
Rattus norvegicus [15] = test: Neuroprotective activity in middle cerebral artery occlusion-induced Sprague-Dawley rat model of ischemia-reperfusion injury assessed as reduction in cerebral infarct volume at 100 mg/kg by TTC staining based microscopic analysis relative to control; format: functional; design: scale not given: the % may be the effect or the level left
Summary of the method: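 Rats: left MCA blocked by monofilament via internal carotid under chloral hydrate (300 mg/kg i.p.), 2 h occlusion, 24 h reperfusion. Groups sham, vehicle, compound 100 mg/kg, nimodipine 1 mg/kg given orally beforehand. Brains cut in 2 mm coronal slices, TTC-stained; unstained area as percent of whole brain area; n = 6.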

CC1(C)CC[C@]2(C(=O)n3cnc(-c4cccnc4)c3)CC[C@]3(C)[C@H](C(=O)C=C4[C@@]5(C)C=C(C#N)C(=O)C(C)(C)[C@@H]5CC[C@]43C)[C@@H]2C1
inhibition (HT-29 [1]): Active | inhibition (HT-29 [2]): Dose-dependent effect | EC50 (HT-29 [2]; HT-29, 12 h): 310 nM | inhibition (HT-29 [3]): Dose-dependent effect | inhibition (L929): Dose-dependent effect | EC50 (L929; L929, 12 h): 860 nM | Activity (HT-29 [4]): Active | inhibition (HT-29 [5]): Active | inhibition (HT-29 [6]): Active | inhibition (HT-29 [7]): Active | inhibition [8]: Dose-dependent effect | inhibition [9]: Active | inhibition [10]: Active | inhibition [11]: Active | Activity (Mus musculus [12]): Active | Activity (Mus musculus [13]): Active | Activity (Rattus norvegicus [14]): 2.72 | Activity (Rattus norvegicus [15]): 22.8%
